# Test results from ChEMBL document CHEMBL1165943, “Design and synthesis of new anticancer pyrimidines with multiple-kinase inhibitory effect” (Bioorg Med Chem, 2010).
# How the values were obtained:
# Assay type in all cases: functional
# K562 = test: Cytotoxicity against human K562 cells assessed as cell growth at 10 uM; settings: Homo sapiens, K562; read-out: Activity
# Procedure, shortened: (§1)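 Single-dose screen at 10 μM across the 60-cell-line panel. Cells grown in RPMI 1640 with 5% FBS and 2 mM L-glutamine, seeded at 5,000–40,000 cells/well according to doubling time, and treated 24 h later. Exposure lasted 48 h at 37 °C, 5% CO₂. Adherent cells were fixed with cold TCA, suspension cells were fixed settled, and both were stained with SRB and read at 515 nm. Growth % was recorded, with inhibition % = 100 − growth %.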
# MOLT-4 = test: Cytotoxicity against human MOLT4 cells assessed as cell growth at 10 uM; settings: Homo sapiens, MOLT-4; read-out: Activity; procedure, shortened: as §1
# SR = test: Cytotoxicity against human SR cells assessed as cell growth at 10 uM; settings: for growth at 10 µM: Homo sapiens, SR, read-out: Activity; procedure, shortened: as §1
# EKVX = test: Cytotoxicity against human EKVX cells assessed as cell growth at 10 uM; settings: Homo sapiens, EKVX; read-out: Activity
# Procedure, shortened: (§2)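 Single-concentration screen at 10 μM across the 60-cell-line panel (nine tissue types); growth percentage recorded per cell line, with inhibition taken as 100 minus growth percentage.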
# NCI-H226 = test: Cytotoxicity against human NCI-H226 cells assessed as cell growth at 10 uM; settings: Homo sapiens, NCI-H226; read-out: Activity; procedure, shortened: as §1
# NCI-H23 = test: Cytotoxicity against human NCI-H23 cells assessed as cell growth at 10 uM; settings: Homo sapiens, NCI-H23; read-out: Activity; procedure, shortened: as §1
# NCI-H322M = test: Cytotoxicity against human NCI-H322M cells assessed as cell growth at 10 uM; settings: Homo sapiens, NCI-H322M; read-out: Activity; procedure, shortened: as §1
# NCI-H522 = test: Cytotoxicity against human NCI-H522 cells assessed as cell growth at 10 uM; settings: Homo sapiens, NCI-H522; read-out: Activity; procedure, shortened: as §1
# HCC 2998 = test: Cytotoxicity against human HCC2998 cells assessed as cell growth at 10 uM; settings: Homo sapiens, HCC 2998; read-out: Activity; procedure, shortened: as §2
# HCT-116 = test: Cytotoxicity against human HCT116 cells assessed as cell growth at 10 uM; settings: Homo sapiens, HCT-116; read-out: Activity; procedure, shortened: as §2
# HCT-15 = test: Cytotoxicity against human HCT15 cells assessed as cell growth at 10 uM; settings: Homo sapiens, HCT-15; read-out: Activity; procedure, shortened: as §2
# KM12 = test: Cytotoxicity against human KM12 cells assessed as cell growth at 10 uM; settings: Homo sapiens, KM12; read-out: Activity; procedure, shortened: as §1
# SW-620 = test: Cytotoxicity against human SW620 cells assessed as cell growth at 10 uM; settings: Homo sapiens, SW-620; read-out: Activity; procedure, shortened: as §1
# SF-295 = test: Cytotoxicity against human SF295 cells assessed as cell growth at 10 uM; settings: for growth at 10 µM: Homo sapiens, SF-295, read-out: Activity; procedure, shortened: as §1
# SF-539 = test: Cytotoxicity against human SF539 cells assessed as cell growth at 10 uM; settings: Homo sapiens, SF-539; read-out: Activity; procedure, shortened: as §1
# SNB-75 = test: Cytotoxicity against human SNB75 cells assessed as cell growth at 10 uM; settings: Homo sapiens, SNB-75; read-out: Activity; procedure, shortened: as §1
# Malme-3M = test: Cytotoxicity against human MALME-3M cells assessed as cell growth at 10 uM; settings: for growth at 10 µM: Homo sapiens, Malme-3M, read-out: Activity; procedure, shortened: as §1
# M14 = test: Cytotoxicity against human M14 cells assessed as cell growth at 10 uM; settings: for growth at 10 µM: Homo sapiens, M14, read-out: Activity; procedure, shortened: as §1
# SK-MEL-2 = test: Cytotoxicity against human SK-MEL-2 cells assessed as cell growth at 10 uM; settings: for growth at 10 µM: Homo sapiens, SK-MEL-2, read-out: Activity; procedure, shortened: as §1
# SK-MEL-28 = test: Cytotoxicity against human SK-MEL-28 cells assessed as cell growth at 10 uM; settings: for growth at 10 µM: Homo sapiens, SK-MEL-28, read-out: Activity; procedure, shortened: as §1
# SK-MEL-5 = test: Cytotoxicity against human SK-MEL-5 cells assessed as cell growth at 10 uM; settings: for growth at 10 µM: Homo sapiens, SK-MEL-5, read-out: Activity; procedure, shortened: as §1
# IGROV-1 = test: Cytotoxicity against human IGROV1 cells assessed as cell growth at 10 uM; settings: for growth at 10 µM: Homo sapiens, IGROV-1, read-out: Activity; procedure, shortened: as §1
# OVCAR-3 = test: Cytotoxicity against human OVCAR-3 cells assessed as cell growth at 10 uM; settings: for growth at 10 µM: Homo sapiens, OVCAR-3, read-out: Activity; procedure, shortened: as §1
# OVCAR-5 = test: Cytotoxicity against human OVCAR5 cells assessed as cell growth at 10 uM; settings: for growth at 10 µM: Homo sapiens, OVCAR-5, read-out: Activity; procedure, shortened: as §1
# NCI/ADR-RES = test: Cytotoxicity against human NCI/ADR-RES cells assessed as cell growth at 10 uM; settings: for growth at 10 µM: Homo sapiens, NCI/ADR-RES, read-out: Activity; procedure, shortened: as §1
# SK-OV-3 = test: Cytotoxicity against human SKOV3 cells assessed as cell growth at 10 uM; settings: for growth at 10 µM: Homo sapiens, SK-OV-3, read-out: Activity; procedure, shortened: as §1
# 786-0 = test: Cytotoxicity against human 786-0 cells assessed as cell growth at 10 uM; settings: for growth at 10 µM: Homo sapiens, 786-0, read-out: Activity; procedure, shortened: as §2
# A498 = test: Cytotoxicity against human A498 cells assessed as cell growth at 10 uM; settings: for growth at 10 µM: Homo sapiens, A498, read-out: Activity; procedure, shortened: as §2
# ACHN = test: Cytotoxicity against human ACHN cells assessed as cell growth at 10 uM; settings: for growth at 10 µM: Homo sapiens, ACHN, read-out: Activity; procedure, shortened: as §2
# CAKI-1 = test: Cytotoxicity against human Caki1 cells assessed as cell growth at 10 uM; settings: for growth at 10 µM: Homo sapiens, CAKI-1, read-out: Activity; procedure, shortened: as §2
# TK-10 = test: Cytotoxicity against human TK10 cells assessed as cell growth at 10 uM; settings: for growth at 10 µM: Homo sapiens, TK-10, read-out: Activity; procedure, shortened: as §1
# UO-31 = test: Cytotoxicity against human UO31 cells assessed as cell growth at 10 uM; settings: for growth at 10 µM: Homo sapiens, UO-31, read-out: Activity; procedure, shortened: as §1
# PC-3 = test: Cytotoxicity against human PC3 cells assessed as cell growth at 10 uM; settings: for growth at 10 µM: Homo sapiens, PC-3, read-out: Activity; procedure, shortened: as §1
# DU-145 = test: Cytotoxicity against human DU145 cells assessed as cell growth at 10 uM; settings: for growth at 10 µM: Homo sapiens, DU-145, read-out: Activity; procedure, shortened: as §2
# MCF7 = test: Cytotoxicity against human MCF7 cells assessed as cell growth at 10 uM; settings: for growth at 10 µM: Homo sapiens, MCF7, read-out: Activity; procedure, shortened: as §1
# MDA-MB-231 = test: Cytotoxicity against human MDA-MB-231 cells assessed as cell growth at 10 uM; settings: for growth at 10 µM: Homo sapiens, MDA-MB-231, read-out: Activity; procedure, shortened: as §1
# BT-549 = test: Cytotoxicity against human BT549 cells assessed as cell growth at 10 uM; settings: for growth at 10 µM: Homo sapiens, BT-549, read-out: Activity; procedure, shortened: as §2
# T47D = test: Cytotoxicity against human T47D cells assessed as cell growth at 10 uM; settings: for growth at 10 µM: Homo sapiens, T47D, read-out: Activity; procedure, shortened: as §1
# MDA-MB-468 = test: Cytotoxicity against human MDA-MB-468 cells assessed as cell growth at 10 uM; settings: for growth at 10 µM: Homo sapiens, MDA-MB-468, read-out: Activity; procedure, shortened: as §1
smiles,measurement,setting,value
CC(=O)c1ccccc1-c1ccc(-c2ccnc(NC(=O)Nc3cc(N4CCOCC4)cc(C(F)(F)F)c3)n2)cn1,growth at 10 µM,K562,83.3%
same,growth at 10 µM,MOLT-4,87.1%
same,growth at 10 µM,SR,86.2%
same,growth at 10 µM,EKVX,88.2%
same,growth at 10 µM,NCI-H226,39.4%
same,growth at 10 µM,NCI-H23,58.5%
same,growth at 10 µM,NCI-H322M,90.1%
same,growth at 10 µM,NCI-H522,60.2%
same,growth at 10 µM,HCC 2998,106%
same,growth at 10 µM,HCT-116,63%
same,growth at 10 µM,HCT-15,84.2%
same,growth at 10 µM,KM12,90.4%
same,growth at 10 µM,SW-620,90.5%
same,growth at 10 µM,SF-295,74.8%
same,growth at 10 µM,SF-539,44.3%
same,growth at 10 µM,SNB-75,8.55%
same,growth at 10 µM,Malme-3M,24.8%
same,growth at 10 µM,M14,8.07%
same,growth at 10 µM,SK-MEL-2,60.8%
same,growth at 10 µM,SK-MEL-28,-74.8%
same,growth at 10 µM,SK-MEL-5,43.2%
same,growth at 10 µM,IGROV-1,70.8%
same,growth at 10 µM,OVCAR-3,123%
same,growth at 10 µM,OVCAR-5,102%
same,growth at 10 µM,NCI/ADR-RES,58.1%
same,growth at 10 µM,SK-OV-3,71.5%
same,growth at 10 µM,786-0,47.3%
same,growth at 10 µM,A498,107%
same,growth at 10 µM,ACHN,45.7%
same,growth at 10 µM,CAKI-1,83.5%
same,growth at 10 µM,TK-10,47.8%
same,growth at 10 µM,UO-31,92.1%
same,growth at 10 µM,PC-3,71.3%
same,growth at 10 µM,DU-145,45.3%
same,growth at 10 µM,MCF7,75%
same,growth at 10 µM,MDA-MB-231,30.1%
same,growth at 10 µM,BT-549,51.7%
same,growth at 10 µM,T47D,79.8%
same,growth at 10 µM,MDA-MB-468,82.1%
CC(=O)c1ccccc1-c1ccc(-c2ccnc(NC(=O)Nc3cc(C(F)(F)F)cc(C(F)(F)F)c3)n2)cn1,growth at 10 µM,K562,90.8%
same,growth at 10 µM,MOLT-4,88.3%
same,Activity,SR,19.97%
same,growth at 10 µM,EKVX,91%
same,growth at 10 µM,NCI-H226,98.6%
same,growth at 10 µM,NCI-H23,99.8%
same,growth at 10 µM,NCI-H322M,85%
same,growth at 10 µM,NCI-H522,90.1%
same,growth at 10 µM,HCC 2998,105%
same,growth at 10 µM,HCT-116,69.9%
same,growth at 10 µM,HCT-15,93.2%
same,growth at 10 µM,KM12,93.8%
same,growth at 10 µM,SW-620,81.8%
same,Activity,SF-295,110.95%
same,growth at 10 µM,SF-539,87%
same,growth at 10 µM,SNB-75,72%
same,Activity,Malme-3M,105.41%
same,Activity,M14,102.28%
same,Activity,SK-MEL-2,95.01%
same,Activity,SK-MEL-28,109.71%
same,Activity,SK-MEL-5,97.2%
same,Activity,IGROV-1,78.4%
same,Activity,OVCAR-3,126.52%
same,Activity,OVCAR-5,113.85%
same,Activity,NCI/ADR-RES,87.74%
same,Activity,SK-OV-3,91.88%
same,Activity,786-0,93.55%
same,Activity,A498,106.93%
same,Activity,ACHN,88.77%
same,Activity,CAKI-1,81.28%
same,Activity,TK-10,102.3%
same,Activity,UO-31,76.28%
same,Activity,PC-3,74.12%
same,Activity,DU-145,91.19%
same,Activity,MCF7,75.33%
same,Activity,MDA-MB-231,83.21%
same,Activity,BT-549,90.06%
same,Activity,T47D,82.59%
same,Activity,MDA-MB-468,81.95%
O=C(Nc1cc(C(F)(F)F)cc(C(F)(F)F)c1)Nc1nccc(-c2ccc(Nc3ccccc3)nc2)n1,growth at 10 µM,K562,93.6%
same,growth at 10 µM,MOLT-4,96.6%
same,growth at 10 µM,SR,84.6%
same,growth at 10 µM,EKVX,134%
same,growth at 10 µM,NCI-H226,104%
same,growth at 10 µM,NCI-H23,108%
same,growth at 10 µM,NCI-H322M,144%
same,growth at 10 µM,NCI-H522,94.3%
same,growth at 10 µM,HCC 2998,109%
same,growth at 10 µM,HCT-116,93.2%
same,growth at 10 µM,HCT-15,108%
same,growth at 10 µM,KM12,117%
same,growth at 10 µM,SW-620,98.8%
same,growth at 10 µM,SF-295,137%
same,growth at 10 µM,SF-539,96.4%
same,growth at 10 µM,SNB-75,90.1%
same,growth at 10 µM,Malme-3M,151%
same,growth at 10 µM,M14,94.2%
same,growth at 10 µM,SK-MEL-2,101%
same,growth at 10 µM,SK-MEL-28,99.8%
same,growth at 10 µM,SK-MEL-5,107%
same,growth at 10 µM,IGROV-1,105%
same,growth at 10 µM,OVCAR-3,124%
same,growth at 10 µM,OVCAR-5,87%
same,growth at 10 µM,NCI/ADR-RES,108%
same,growth at 10 µM,SK-OV-3,83.3%
same,growth at 10 µM,786-0,112%
same,growth at 10 µM,A498,107%
same,growth at 10 µM,ACHN,93%
same,growth at 10 µM,CAKI-1,102%
same,growth at 10 µM,TK-10,123%
same,growth at 10 µM,UO-31,91.6%
same,growth at 10 µM,PC-3,93.5%
same,growth at 10 µM,DU-145,126%
same,growth at 10 µM,MCF7,99.6%
same,growth at 10 µM,MDA-MB-231,93.4%
same,growth at 10 µM,BT-549,111%
same,growth at 10 µM,T47D,110%
same,growth at 10 µM,MDA-MB-468,108%
